Tests used:
Histamine H3 receptor [1] = molecular target: T1, Histamine H3 receptor (Homo sapiens, UniProt Q9Y5N1); test: Antagonist activity at human cloned histamine H3 receptor expressed in CHO-K1 cells assessed as inhibition of R-alpha-methylhistamine-induced [35S]GTPgammaS binding; assay type: functional, cell-based
[2] = molecular target: Voltage-gated inwardly rectifying potassium channel KCNH2 (Homo sapiens, UniProt Q12809); test: Antagonist activity at human ERG in HEK293 cells assessed as inhibition of [35S]N-[(4R)-1'-[(2R)-6-cyano-1,2,3,4-tetrahydro-2-naphthalenyl]-3,4-dihydro-4-hydroxyspiro[2H-1-benzopyran-2,4'-piperidin]-6-yl]methanesulfonamide binding
Voltage-gated inwardly rectifying potassium channel KCNH2, sequence (Q12809 whole entry): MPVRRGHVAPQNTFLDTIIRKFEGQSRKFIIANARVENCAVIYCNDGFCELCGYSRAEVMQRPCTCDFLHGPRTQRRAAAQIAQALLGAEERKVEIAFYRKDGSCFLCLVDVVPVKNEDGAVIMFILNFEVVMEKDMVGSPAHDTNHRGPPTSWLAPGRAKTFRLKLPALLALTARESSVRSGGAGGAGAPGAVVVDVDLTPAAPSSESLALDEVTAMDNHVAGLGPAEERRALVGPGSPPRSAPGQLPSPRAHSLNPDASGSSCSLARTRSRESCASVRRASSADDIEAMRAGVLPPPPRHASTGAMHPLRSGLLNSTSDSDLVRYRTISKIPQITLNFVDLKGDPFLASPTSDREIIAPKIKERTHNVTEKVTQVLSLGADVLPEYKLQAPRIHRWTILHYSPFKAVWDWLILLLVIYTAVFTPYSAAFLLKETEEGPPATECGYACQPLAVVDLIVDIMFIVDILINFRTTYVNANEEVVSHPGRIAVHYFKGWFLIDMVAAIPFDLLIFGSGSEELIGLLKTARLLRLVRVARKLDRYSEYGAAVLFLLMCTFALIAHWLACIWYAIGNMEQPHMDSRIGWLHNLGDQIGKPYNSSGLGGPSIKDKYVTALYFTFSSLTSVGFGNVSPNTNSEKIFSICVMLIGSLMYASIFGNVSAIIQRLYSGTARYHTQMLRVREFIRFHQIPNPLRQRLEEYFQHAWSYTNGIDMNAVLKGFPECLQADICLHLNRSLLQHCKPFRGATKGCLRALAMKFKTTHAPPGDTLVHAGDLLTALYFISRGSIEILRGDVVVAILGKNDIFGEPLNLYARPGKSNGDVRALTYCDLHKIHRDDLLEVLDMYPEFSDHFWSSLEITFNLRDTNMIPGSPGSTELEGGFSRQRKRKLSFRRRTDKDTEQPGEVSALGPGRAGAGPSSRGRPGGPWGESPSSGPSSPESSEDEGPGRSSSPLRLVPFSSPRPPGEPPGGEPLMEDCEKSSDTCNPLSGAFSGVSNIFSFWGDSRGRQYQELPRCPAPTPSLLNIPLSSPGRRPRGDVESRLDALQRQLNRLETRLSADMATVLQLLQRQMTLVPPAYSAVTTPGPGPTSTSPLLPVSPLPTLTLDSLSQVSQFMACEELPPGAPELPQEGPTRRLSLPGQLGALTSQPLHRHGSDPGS

[3] = Ratio of drug level in brain to plasma in Sprague-Dawley rat at 10 mg/kg, po after 2 hrs; assay type: ADME, organism-based; parameters: dose 10 mg/kg, route oral; settings: read-out: BPR
Method in brief: (§1)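 Male SD rats dosed orally at 10 mg/kg. Plasma, brain and CSF concentrations determined 2 h after dosing. Brain/plasma ratio taken from these levels. Mean of n = 3 animals.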

[4] = Cmax in rhesus monkey at 0.3 mg/kg, iv and 1 mg/kg, po; assay type: ADME, organism-based, Macaca mulatta; settings: in vivo
Method in brief: (§2)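 Male SD rats, male Beagle dogs, male rhesus monkeys given single doses iv (PEG400/EtOH/H2O 50/10/40) or po by gavage (0.5% methylcellulose suspension). Rats 1 mg/kg iv and 3 mg/kg po; dogs and monkeys 0.3 mg/kg iv and 1 mg/kg po. Plasma sampled at multiple times up to 24 h, deproteinized with ethanol plus internal standard. Mean of n = 3 animals/dose.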

Canis familiaris [5] = test: Oral bioavailability in Beagle dog at 1 mg/kg; assay type: ADME, organism-based, Canis lupus familiaris; settings: in vivo; method in brief: as §2
Canis familiaris [6] = test: AUC (0 to infinity) in Beagle dog at 1 mg/kg, po; assay type: ADME, organism-based, Canis lupus familiaris, Plasma; parameters: time infinity, dose 1 mg/kg, route oral; settings: in vivo; method in brief: as §2
[7] = Plasma concentration in Sprague-Dawley rat at 10 mg/kg, po after 2 hrs; assay type: ADME, organism-based; parameters: dose 10 mg/kg, route oral; method in brief: as §1
[8] = Plasma clearance in Sprague-Dawley rat at 1 mg/kg, iv; assay type: ADME, organism-based; parameters: dose 1 mg/kg, route intravenous; method in brief: as §2
[9] = Cmax in Beagle dog at 0.3 mg/kg, iv and 1 mg/kg, po; assay type: ADME, organism-based, Canis lupus familiaris; settings: in vivo; method in brief: as §2
Histamine H3 receptor [10] = molecular target: T1, Histamine H3 receptor; test: Displacement of [3H]N-alpha-methylhistamine from human recombinant histamine H3 receptor expressed in CHO-K1 cells; assay type: cell-based
Histamine H3 receptor [11] = molecular target: Histamine H3 receptor (Mus musculus, UniProt P58406); test: Displacement of [3H]N-alpha-methylhistamine from mouse recombinant histamine H3 receptor
Histamine H3 receptor (Mus musculus, UniProt P58406), sequence (P58406 whole entry): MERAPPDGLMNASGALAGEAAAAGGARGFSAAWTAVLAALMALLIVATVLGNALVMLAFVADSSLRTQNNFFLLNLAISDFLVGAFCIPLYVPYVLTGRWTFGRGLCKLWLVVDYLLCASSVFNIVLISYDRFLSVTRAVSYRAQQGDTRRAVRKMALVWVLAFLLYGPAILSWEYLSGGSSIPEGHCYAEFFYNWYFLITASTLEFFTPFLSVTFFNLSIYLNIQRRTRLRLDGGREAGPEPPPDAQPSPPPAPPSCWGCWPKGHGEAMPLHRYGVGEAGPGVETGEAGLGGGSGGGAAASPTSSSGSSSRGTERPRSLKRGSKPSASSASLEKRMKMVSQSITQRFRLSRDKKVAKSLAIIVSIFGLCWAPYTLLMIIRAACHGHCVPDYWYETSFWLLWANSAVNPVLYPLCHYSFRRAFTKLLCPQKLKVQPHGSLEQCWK

Histamine H3 receptor [12] = molecular target: Histamine H3 receptor (Rattus norvegicus, UniProt Q9QYN8); test: Displacement of [3H]N-alpha-methylhistamine from rat recombinant histamine H3 receptor expressed in HEK293 cells; assay type: cell-based
Histamine H3 receptor (Rattus norvegicus, UniProt Q9QYN8), sequence (Q9QYN8 whole entry): as the sequence (P58406 whole entry) above, with A15T, T286A, G290A, H387R, V389I counted along it

LLC-PK1 [13] = test: Ratio of permeability from apical to basolateral side over basolateral to apical side in pig LLC-PK1 cells expressing mouse MDR1a; assay type: ADME, cell-based, Sus scrofa
[14] = Oral bioavailability in Sprague-Dawley rat at 3 mg/kg; assay type: ADME, organism-based; settings: in vivo; method in brief: as §2
[15] = AUC (0 to infinity) in Sprague-Dawley rat at 3 mg/kg, po; assay type: ADME, organism-based; parameters: time infinity, dose 3 mg/kg, route oral; settings: plasma; method in brief: as §2
[16] = Drug level in Sprague-Dawley rat cerebrospinal fluid at 10 mg/kg, po after 2 hrs; assay type: ADME, organism-based; parameters: dose 10 mg/kg, route oral; settings: read-out: Drug uptake; method in brief: as §1
Brain = test: Drug level in Sprague-Dawley rat brain at 10 mg/kg, po after 2 hrs; assay type: ADME, organism-based; parameters: dose 10 mg/kg, route oral; settings: in vivo; method in brief: as §1
[17] = Cmax in Sprague-Dawley rat at 1 mg/kg, iv and 3 mg/kg, po; assay type: ADME, organism-based; settings: in vivo; method in brief: as §2
LLC-PK1 [18] = test: Ratio of permeability from apical to basolateral side over basolateral to apical side in pig LLC-PK1 cells expressing human MDR1; assay type: ADME, cell-based, Sus scrofa
Rhesus monkey [19] = test: AUC (0 to infinity) in rhesus monkey at 1 mg/kg, po; assay type: ADME, organism-based, Macaca mulatta, Plasma; parameters: time infinity, dose 1 mg/kg, route oral; settings: in vivo; method in brief: as §2
Rhesus monkey [20] = test: Oral bioavailability in rhesus monkey at 1 mg/kg; assay type: ADME, organism-based, Macaca mulatta; settings: in vivo; method in brief: as §2
[21] = Ratio of drug level in cerebrospinal fluid to brain in Sprague-Dawley rat at 10 mg/kg, po after 2 hrs; assay type: ADME, organism-based, CSF/Brain; parameters: dose 10 mg/kg, route oral; settings: in vivo

T1 sequence (Q9Y5N1 whole entry): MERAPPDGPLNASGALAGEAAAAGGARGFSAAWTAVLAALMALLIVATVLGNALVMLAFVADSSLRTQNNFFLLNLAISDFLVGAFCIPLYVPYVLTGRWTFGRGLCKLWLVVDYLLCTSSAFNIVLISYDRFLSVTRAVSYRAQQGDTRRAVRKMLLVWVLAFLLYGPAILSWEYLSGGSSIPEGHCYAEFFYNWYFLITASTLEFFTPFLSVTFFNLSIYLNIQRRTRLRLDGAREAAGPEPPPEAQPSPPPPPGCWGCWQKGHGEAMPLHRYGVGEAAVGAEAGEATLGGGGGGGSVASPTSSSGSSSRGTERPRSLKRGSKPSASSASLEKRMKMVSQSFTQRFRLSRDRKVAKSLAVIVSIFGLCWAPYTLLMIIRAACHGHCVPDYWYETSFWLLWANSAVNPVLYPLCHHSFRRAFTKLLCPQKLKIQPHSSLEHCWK

| SMILES | IC50 (Histamine H3 receptor [1]) [nM] | IC50 [2] [nM] | further results |
| --- | --- | --- | --- |
| Cc1nc2ccccc2c(=O)n1-c1ccc(OC2CCN(C)CC2)cc1 | 740 | – | – |
| Cc1nc2ccccc2c(=O)n1-c1ccc(OC2CCN(C3CCC3)CC2)cc1 | 1.5 | > 10000 | – |
| Cc1nc2ccccc2c(=O)n1-c1ccc(OC2CCN(C3CCCC3)C2)cc1 (configuration not stated) | 37 | – | – |
| Cc1cccc2nc(C)n(-c3ccc(OC4CCN(C5CCC5)CC4)cc3)c(=O)c12 | 0.27 | > 10000 | Kp at 2 h [3]: 2.3; Cmax [4]: 20 nM; F (Canis familiaris [5]): 76%; AUC (Canis familiaris [6]): 5.6 µM·h; concentration at 2 h [7]: 1400 nM; clearance [8]: 25 mL/min/kg; Cmax [9]: 1100 nM; Ki (Histamine H3 receptor [10]): 1.7 nM; Ki (Histamine H3 receptor [11]): 3.9 nM; Ki (Histamine H3 receptor [12]): 1.8 nM; Ratio (LLC-PK1 [13]): 1; bioavailability [14]: 40%; AUC(0-inf) [15]: 2.33 µM·h; concentration at 2 h [16]: 100 nM; Drug uptake (Brain): 3.2 nmol/g; Cmax [17]: 560 nM; Ratio (LLC-PK1 [18]): 0.9; AUC (Rhesus monkey [19]): 0.08 µM·h; F (Rhesus monkey [20]): 1%; Ratio [21]: 0.03 |
| Cc1nc2ccncc2c(=O)n1-c1ccc(OC2CCN(C3CCC3)CC2)cc1 | 2 | > 10000 | – |
| Cc1nc2ccccc2c(=O)n1-c1ccc(OC2CCN(C(C)C)CC2)cc1 | 14 | – | – |
| Cc1nc2ncccc2c(=O)n1-c1ccc(OC2CCN(C3CCC3)CC2)cc1 | 1.6 | > 10000 | – |
| Cc1nc2ccccc2c(=O)n1-c1ccc(O[C@H]2CC[C@H](N3CCCC3)CC2)cc1 | 813 | – | – |
| COc1ccc2nc(C)n(-c3ccc(OC4CCN(C5CCC5)CC4)cc3)c(=O)c2c1 | 1.5 | > 10000 | – |
| Cc1nc2ccccc2c(=O)n1-c1ccc(OC2CCNCC2)cc1 | > 1000 | – | – |
| Cc1nc2ccc(Cl)cc2c(=O)n1-c1ccc(OC2CCN(C3CCC3)CC2)cc1 | 1.5 | 5400 | – |
| Cc1nc2ccccc2c(=O)n1-c1ccc(OC2CCN(C3CCCCC3)CC2)cc1 | 43 | – | – |
| Cc1nc2ccccc2c(=O)n1-c1ccc(OC2CCC(N3CCCC3)C2)cc1 (stereo in doubt; 3a) | 3.4 | > 10000 | – |
| COc1cccc2c(=O)n(-c3ccc(OC4CCN(C5CCC5)CC4)cc3)c(C)nc12 | 4.2 | > 10000 | – |
| Cc1nc2cnccc2c(=O)n1-c1ccc(OC2CCN(C3CCC3)CC2)cc1 | 1.8 | > 10000 | – |
| CCN1CCC(Oc2ccc(-n3c(C)nc4ccccc4c3=O)cc2)CC1 | 49 | – | – |
| CCCN1CCC(Oc2ccc(-n3c(C)nc4ccccc4c3=O)cc2)CC1 | 60 | – | – |
| CNC(=O)c1ccc(Oc2ccc3c(c2)CCN(C2CCC2)CC3)nc1 [GSK189254] | 0.55 | – | – |

Reference: ChEMBL document CHEMBL1142515, “Synthesis and evaluation of structurally constrained quinazolinone derivatives as potent and selective histamine H3 receptor inverse agonists” (J Med Chem, 2008)
